Assay results from ChEMBL document CHEMBL5390275, “Molecular Graph-Based Deep Learning Algorithm Facilitates an Imaging-Based Strategy for Rapid Discovery of Small Molecules Modulating Biomolecular Condensates” (J Med Chem, 2023).
The source made the active and inactive calls. No cut-off for these calls is given here.

Experiments:
[1] = test system: TAR DNA-binding protein 43 (Homo sapiens), Q13148 [K181E]; test: Inhibition of doxycycline induced TDP-43 K181E mutant anisosomes formation in human U2OS cells expressing ALS-causing TDP-43 K181E mutant anisosomes assessed as change in TDP-43 droplets morphology at 1 to 10 uM incubated for 24 hrs by fluorescence imaging analysis; format: cell-based; conditions: dose 1-10 µM
TAR DNA-binding protein 43 (Homo sapiens), Q13148 [K181E], sequence (Q13148 whole entry K181E): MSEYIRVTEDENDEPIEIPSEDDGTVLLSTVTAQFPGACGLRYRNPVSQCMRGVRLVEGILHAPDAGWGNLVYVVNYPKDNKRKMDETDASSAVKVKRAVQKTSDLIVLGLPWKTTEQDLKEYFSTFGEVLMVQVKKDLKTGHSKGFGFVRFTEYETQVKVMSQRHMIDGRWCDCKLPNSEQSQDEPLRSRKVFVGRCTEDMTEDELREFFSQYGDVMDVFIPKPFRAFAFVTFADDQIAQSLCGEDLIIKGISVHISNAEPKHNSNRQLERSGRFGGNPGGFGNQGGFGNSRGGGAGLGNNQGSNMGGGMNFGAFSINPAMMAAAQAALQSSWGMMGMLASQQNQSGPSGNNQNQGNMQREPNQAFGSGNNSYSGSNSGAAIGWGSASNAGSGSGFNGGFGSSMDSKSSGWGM
How it was run: (§1)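 U2OS cells stably expressing inducible TDP-43 K181E or NCOR2 anisosomes, treated with compound for 24 h (10uM, or a concentration series), then fixed and imaged; fraction of demixing cells quantified from fluorescent images.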

[2] = target: TAR DNA-binding protein 43 (Homo sapiens) (UniProt Q13148); test: Inhibition of human TDP-43 in human SH-SY5Y cells assessed a splicing changes in normal STMN2 mRNA at 10 uM incubated for 24 hrs by qPCR analysis; format: cell-based
TAR DNA-binding protein 43 (Homo sapiens), sequence (Q13148 whole entry, canonical isoform): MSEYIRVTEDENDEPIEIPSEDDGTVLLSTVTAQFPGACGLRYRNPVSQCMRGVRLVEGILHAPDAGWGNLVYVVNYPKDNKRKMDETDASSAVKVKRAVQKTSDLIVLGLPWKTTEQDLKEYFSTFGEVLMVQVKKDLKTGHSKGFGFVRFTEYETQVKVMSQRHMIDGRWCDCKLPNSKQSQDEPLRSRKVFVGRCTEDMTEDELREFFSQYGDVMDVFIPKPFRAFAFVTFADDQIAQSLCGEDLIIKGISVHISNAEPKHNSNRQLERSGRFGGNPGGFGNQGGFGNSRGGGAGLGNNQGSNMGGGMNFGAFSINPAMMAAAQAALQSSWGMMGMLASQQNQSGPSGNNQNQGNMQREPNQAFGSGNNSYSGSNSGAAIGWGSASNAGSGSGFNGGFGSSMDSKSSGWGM
How it was run: (§2)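 SH-SY5Y neuron-like cells (DMEM/F12, 10% FBS) given compound at 10uM final for 24 h; total RNA then harvested and normal and cryptic spliced STMN2 mRNA quantified by real-time PCR.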

[3] = test system: DLD-1; test: Inhibition of doxycycline induced TDP-43 2KQ mutant anisosomes formation in human DLD-1 cells expressing TDP-43 2KQ mutant anisosomes at 10 uM incubated for 24 hrs by fluorescence imaging analysis; format: cell-based
How it was run: (§3)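 Stable lentivirally transduced DLD1 (single-cell clones sorted by fluorescence) or U2OS lines expressing inducible TDP-43 anisosomes; plated 4000 cells/well, overnight, then compound 24 h; cells fixed, fluorescent anisosomes imaged on ImageExpress HTai and anisosome number per cell quantified.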

[4] = test system: U2OS; test: Inhibition of doxycycline induced TDP-43 2KQ mutant anisosomes formation in human U2OS cells expressing TDP-43 2KQ mutant anisosomes at 10 uM incubated for 24 hrs by fluorescence imaging analysis; format: cell-based; how it was run: as §3
[5] = target: Nuclear receptor corepressor 2 (Homo sapiens) (UniProt Q9Y618); test: Inhibition of doxycycline induced NCOR2 anisosomes formation in human U2OS cells expressing ALS-causing NCOR2 anisosomes assessed as change in NCOR2 droplets morphology at 10 uM incubated for 24 hrs by fluorescence imaging analysis; format: cell-based; how it was run: as §1
Nuclear receptor corepressor 2 (Homo sapiens), sequence (Q9Y618 whole entry): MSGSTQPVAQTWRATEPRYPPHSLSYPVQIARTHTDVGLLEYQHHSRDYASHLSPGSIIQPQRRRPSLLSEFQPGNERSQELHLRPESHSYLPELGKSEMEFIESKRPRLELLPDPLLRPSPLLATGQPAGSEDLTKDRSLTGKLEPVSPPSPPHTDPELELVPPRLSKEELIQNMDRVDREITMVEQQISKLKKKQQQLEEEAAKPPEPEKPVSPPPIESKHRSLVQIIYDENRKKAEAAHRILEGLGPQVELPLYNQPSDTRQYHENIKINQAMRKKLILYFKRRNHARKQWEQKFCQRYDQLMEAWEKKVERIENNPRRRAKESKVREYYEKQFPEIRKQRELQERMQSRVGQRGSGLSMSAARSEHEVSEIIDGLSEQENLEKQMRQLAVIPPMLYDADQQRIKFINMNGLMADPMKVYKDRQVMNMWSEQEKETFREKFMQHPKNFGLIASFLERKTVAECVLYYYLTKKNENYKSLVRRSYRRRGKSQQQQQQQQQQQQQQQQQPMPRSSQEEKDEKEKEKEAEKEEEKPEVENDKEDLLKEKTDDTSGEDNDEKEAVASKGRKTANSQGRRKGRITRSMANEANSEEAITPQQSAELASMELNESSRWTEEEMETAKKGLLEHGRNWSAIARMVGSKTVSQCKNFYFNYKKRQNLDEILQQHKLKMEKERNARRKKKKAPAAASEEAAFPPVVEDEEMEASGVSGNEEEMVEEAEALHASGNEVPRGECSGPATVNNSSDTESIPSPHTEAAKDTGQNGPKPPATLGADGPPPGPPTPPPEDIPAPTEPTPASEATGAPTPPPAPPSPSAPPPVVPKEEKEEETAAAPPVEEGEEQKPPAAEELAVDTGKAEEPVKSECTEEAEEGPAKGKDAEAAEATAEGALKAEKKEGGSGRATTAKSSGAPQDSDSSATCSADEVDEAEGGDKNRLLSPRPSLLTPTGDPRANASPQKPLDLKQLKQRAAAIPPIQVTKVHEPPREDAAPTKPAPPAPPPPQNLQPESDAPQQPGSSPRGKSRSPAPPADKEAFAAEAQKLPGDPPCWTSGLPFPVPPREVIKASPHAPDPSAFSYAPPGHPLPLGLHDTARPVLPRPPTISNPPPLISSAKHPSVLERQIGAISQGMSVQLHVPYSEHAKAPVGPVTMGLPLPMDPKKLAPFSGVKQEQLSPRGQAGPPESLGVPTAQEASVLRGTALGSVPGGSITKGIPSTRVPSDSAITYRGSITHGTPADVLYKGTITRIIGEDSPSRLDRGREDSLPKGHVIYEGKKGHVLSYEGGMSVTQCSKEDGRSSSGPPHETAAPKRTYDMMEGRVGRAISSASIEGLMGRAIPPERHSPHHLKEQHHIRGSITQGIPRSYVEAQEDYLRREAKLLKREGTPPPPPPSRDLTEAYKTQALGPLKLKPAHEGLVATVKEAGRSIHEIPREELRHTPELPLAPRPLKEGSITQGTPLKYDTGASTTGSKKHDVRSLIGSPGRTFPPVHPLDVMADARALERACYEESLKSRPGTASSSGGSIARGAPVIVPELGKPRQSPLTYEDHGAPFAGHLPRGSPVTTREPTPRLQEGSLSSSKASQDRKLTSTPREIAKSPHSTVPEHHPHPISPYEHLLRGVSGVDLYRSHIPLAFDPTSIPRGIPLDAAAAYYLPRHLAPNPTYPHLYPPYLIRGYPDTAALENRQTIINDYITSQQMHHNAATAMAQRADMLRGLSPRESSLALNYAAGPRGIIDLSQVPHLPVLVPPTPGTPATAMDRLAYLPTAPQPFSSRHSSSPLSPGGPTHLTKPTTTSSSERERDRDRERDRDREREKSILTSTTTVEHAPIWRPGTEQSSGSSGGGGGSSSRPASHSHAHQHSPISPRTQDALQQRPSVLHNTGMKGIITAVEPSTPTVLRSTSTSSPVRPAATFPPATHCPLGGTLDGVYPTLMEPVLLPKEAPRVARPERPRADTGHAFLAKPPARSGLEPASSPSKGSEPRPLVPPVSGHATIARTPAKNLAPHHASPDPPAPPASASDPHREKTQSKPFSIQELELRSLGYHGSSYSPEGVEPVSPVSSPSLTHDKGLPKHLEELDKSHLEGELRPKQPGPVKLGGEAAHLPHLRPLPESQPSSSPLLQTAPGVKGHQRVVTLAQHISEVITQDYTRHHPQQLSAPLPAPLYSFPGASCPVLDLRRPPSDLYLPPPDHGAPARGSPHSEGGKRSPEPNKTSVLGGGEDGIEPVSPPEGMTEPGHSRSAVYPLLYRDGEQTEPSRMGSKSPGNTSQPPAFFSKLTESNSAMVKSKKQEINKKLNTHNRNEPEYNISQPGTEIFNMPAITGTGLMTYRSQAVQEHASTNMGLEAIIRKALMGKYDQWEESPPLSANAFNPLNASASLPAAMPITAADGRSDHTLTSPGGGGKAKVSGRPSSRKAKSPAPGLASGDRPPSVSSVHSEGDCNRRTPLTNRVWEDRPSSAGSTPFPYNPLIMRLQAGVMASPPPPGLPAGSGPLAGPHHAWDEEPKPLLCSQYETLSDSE

[6] = test system: DLD-1; test: Inhibition of sodium arsenite induced stress granule formation in human DLD-1 cells at 10 uM incubated for 24 hrs followed by sodium arsenite stimulation for 1 hr by G3BP1 staining based immunostaining analysis; format: functional, cell-based
How it was run: (§4)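 DLD1 cells on glass-bottom plates treated with compound at 10uM for 24 h, then 250uM sodium arsenite for 1 h; DMSO control. Fixed in 4% PFA 10 min RT, permeabilized, blocked (5% BSA, 0.1% Triton X-100), stained with anti-G3BP1 and anti-NPM1 (1:100, 1 h RT), secondaries 1:1000 30 min, DAPI; spinning-disc confocal max-projection images analysed.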

[7] = test system: DLD-1; test: Inhibition of sodium arsenite stimulated human DLD-1 cells assessed as change in nucleolus morphology at 10 uM incubated for 24 hrs followed by sodium arsenite stimulation for 1 hr by NPM1 staining based immunostaining analysis; format: functional, cell-based; how it was run: as §4
[8] = test system: SH-SY5Y; test: Inhibition of TDP-43 2KQ mutant in human SH-SY5Y cells assessed a splicing changes in cryptic STMN2 mRNA at 10 uM incubated for 24 hrs by qPCR analysis; format: cell-based; how it was run: as §2

inhibition [1]	inhibition [2]	inhibition [5]	Structure (SMILES)	inhibition [3]	inhibition [4]	inhibition [6]	inhibition [7]	inhibition [8]
–	inactive	–	COc1ccc(S(=O)(=O)NCC(c2ccco2)S(=O)(=O)c2cccs2)cc1F (centres undefined)	–	–	inactive	–	–
inactive	inactive	Active	COc1ccc(NC(=O)Cn2c(SCc3ccc(F)cc3)nc3cccnc32)cc1OC	–	–	inactive	–	–

Second part, the compound before the results:

Structure (SMILES)	inhibition [1]	inhibition [2]	inhibition [5]	inhibition [3]	inhibition [4]	inhibition [6]	inhibition [7]	inhibition [8]
C=C1C(=O)O[C@H]2C3=C(C)CCC[C@]3(C)C(=O)C[C@@H]12	Active	inactive	Active	Active	Active	Active	Active	–
Cc1ccc(CCNc2ncnc3onc(C)c23)cc1	–	inactive	–	inactive	inactive	inactive	–	Active
COc1ccc2[nH]c(=O)c3c(c2c1)OC(C)(C)C=C3	Dose-Dependent Effect	inactive	inactive	Active	Active	inactive	–	–
